Source: the M2OR odorant receptor database

Legend:
Details in all cases: stereoisomer not certain
[1] = tested on: T1, OR3A3 T48I L132F
T1 sequence (whole entry): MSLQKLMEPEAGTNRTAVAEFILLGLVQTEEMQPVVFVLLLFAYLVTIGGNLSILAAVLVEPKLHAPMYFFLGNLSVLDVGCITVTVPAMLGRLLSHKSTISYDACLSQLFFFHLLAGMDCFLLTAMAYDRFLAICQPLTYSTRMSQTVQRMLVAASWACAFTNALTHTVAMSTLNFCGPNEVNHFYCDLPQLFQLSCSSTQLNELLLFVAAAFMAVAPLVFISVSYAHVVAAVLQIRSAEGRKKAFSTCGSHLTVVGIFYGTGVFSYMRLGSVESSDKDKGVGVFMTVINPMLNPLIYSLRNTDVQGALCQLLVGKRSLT
Outline: (§1)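 Each receptor–molecule pair is labelled responsive or non-responsive (inactive) according to whether the original authors judged the measured signal statistically different from baseline. The data were taken from the main text and supplementary material of published papers and checked for typos and inconsistencies. Assay methods differed by source, with transient luciferase assays in mammalian cell lines being common.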

[2] = target: OR4A15 (Homo sapiens) (UniProt Q8NGL6)
Outline: as §1

[3] = target: T2, OR4A16 (Homo sapiens) (UniProt Q8NH70)
T2 sequence (whole entry): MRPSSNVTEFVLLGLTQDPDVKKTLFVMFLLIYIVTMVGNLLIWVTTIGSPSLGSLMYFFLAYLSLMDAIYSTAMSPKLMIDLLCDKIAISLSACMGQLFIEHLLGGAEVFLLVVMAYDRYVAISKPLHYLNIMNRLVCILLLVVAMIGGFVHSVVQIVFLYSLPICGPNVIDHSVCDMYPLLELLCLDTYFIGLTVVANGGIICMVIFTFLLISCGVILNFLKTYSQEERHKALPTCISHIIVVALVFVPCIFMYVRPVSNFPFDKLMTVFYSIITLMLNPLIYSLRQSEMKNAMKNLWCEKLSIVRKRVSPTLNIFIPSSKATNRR
Outline: as §1

[4] = target: T3, OR4A47 (Homo sapiens) (UniProt Q6IF82)
T3 sequence (whole entry): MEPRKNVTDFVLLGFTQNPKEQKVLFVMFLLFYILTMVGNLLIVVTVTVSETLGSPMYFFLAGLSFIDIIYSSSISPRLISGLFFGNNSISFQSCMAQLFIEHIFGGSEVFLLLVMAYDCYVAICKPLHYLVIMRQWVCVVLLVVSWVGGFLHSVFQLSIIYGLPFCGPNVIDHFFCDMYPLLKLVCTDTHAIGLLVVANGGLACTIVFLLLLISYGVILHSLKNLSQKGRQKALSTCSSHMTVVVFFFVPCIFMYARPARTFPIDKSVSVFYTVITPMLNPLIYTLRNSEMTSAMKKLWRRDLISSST
Outline: as §1

[5] = target: T4, OR4A5 (Homo sapiens) (UniProt Q8NH83)
T4 sequence (whole entry): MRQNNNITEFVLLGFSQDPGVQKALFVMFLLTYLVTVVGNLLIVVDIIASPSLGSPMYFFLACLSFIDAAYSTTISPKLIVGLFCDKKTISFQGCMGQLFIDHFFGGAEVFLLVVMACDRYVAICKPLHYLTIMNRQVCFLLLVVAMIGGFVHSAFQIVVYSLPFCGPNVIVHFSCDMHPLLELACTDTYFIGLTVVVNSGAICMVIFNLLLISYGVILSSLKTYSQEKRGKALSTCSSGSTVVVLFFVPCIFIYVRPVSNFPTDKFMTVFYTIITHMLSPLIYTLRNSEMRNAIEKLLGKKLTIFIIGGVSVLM
Outline: as §1

[6] = target: T5, OR4B1 (Homo sapiens) (UniProt Q8NGF8)
T5 sequence (whole entry): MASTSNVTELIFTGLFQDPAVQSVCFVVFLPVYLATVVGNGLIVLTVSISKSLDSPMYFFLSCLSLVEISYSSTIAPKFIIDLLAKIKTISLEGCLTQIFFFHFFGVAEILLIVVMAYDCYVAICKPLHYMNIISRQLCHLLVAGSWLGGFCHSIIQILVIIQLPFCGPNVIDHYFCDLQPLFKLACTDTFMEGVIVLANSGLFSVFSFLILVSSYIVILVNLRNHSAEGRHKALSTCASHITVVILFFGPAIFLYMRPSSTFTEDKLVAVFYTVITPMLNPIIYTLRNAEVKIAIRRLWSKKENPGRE
Outline: as §1

[7] = target: T6, OR4C11 (Homo sapiens) (UniProt Q6IEV9)
T6 sequence (whole entry): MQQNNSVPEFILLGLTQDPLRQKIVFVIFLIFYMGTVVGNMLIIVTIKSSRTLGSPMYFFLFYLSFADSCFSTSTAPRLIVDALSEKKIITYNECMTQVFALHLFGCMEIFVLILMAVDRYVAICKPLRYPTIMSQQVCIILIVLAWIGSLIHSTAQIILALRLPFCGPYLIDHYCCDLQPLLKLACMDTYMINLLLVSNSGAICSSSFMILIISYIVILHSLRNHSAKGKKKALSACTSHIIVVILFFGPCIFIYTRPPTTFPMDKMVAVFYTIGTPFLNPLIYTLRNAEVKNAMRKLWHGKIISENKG
Outline: as §1

[8] = target: OR4C12 (Homo sapiens) (UniProt Q96R67)
Outline: as §1

[9] = target: OR4C13 (Homo sapiens) (UniProt Q8NGP0)
Outline: as §1

[10] = target: T7, OR4C16 (Homo sapiens) (UniProt Q8NGL9)
T7 sequence (whole entry): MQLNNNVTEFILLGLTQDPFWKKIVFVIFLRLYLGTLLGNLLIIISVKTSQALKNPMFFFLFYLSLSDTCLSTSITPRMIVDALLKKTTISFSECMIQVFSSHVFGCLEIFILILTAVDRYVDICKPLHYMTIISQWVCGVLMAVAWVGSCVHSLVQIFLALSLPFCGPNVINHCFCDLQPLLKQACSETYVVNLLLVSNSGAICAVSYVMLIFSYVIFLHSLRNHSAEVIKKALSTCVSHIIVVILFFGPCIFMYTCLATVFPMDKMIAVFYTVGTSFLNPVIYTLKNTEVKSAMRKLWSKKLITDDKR
Outline: as §1

[11] = tested on: OR4C3
Outline: as §1

[12] = target: OR4C45 (Homo sapiens) (UniProt A6NMZ5)
Outline: as §1
Target sequence in this assay (A6NMZ5 whole entry): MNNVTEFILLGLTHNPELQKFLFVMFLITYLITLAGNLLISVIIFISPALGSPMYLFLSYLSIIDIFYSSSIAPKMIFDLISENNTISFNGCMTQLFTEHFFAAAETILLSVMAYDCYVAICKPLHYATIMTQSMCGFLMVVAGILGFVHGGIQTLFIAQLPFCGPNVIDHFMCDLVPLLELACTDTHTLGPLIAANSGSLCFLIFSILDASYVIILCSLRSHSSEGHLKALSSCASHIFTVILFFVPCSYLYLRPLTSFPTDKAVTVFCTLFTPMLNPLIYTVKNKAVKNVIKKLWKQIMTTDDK

[13] = target: OR4C46 (Homo sapiens) (UniProt A6NHA9)
Outline: as §1

[14] = target: OR4C5 (Homo sapiens) (UniProt Q8NGB2)
Outline: as §1

[15] = target: OR4C6 (Homo sapiens) (UniProt Q8NH72)
Outline: as §1

[16] = target: T8, OR3A4P (Homo sapiens) (UniProt P47883)
T8 sequence (whole entry): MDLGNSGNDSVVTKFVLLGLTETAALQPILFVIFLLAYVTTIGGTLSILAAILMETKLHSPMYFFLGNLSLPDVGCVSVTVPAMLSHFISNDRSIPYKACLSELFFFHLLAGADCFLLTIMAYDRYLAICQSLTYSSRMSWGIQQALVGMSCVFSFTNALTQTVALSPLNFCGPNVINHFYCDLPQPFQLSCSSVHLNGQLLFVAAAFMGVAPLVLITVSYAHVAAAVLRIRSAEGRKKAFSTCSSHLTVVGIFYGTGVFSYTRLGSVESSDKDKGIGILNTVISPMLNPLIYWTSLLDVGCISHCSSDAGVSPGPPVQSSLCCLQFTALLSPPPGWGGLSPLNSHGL
Outline: as §1

[17] = target: OR4C15 (Homo sapiens) (UniProt Q8NGM1)
Outline: as §1

[18] = target: OR4C3 (Homo sapiens) (UniProt Q8NH37)
Outline: as §1

[19] = target: T9, OR4C45 (Homo sapiens) (UniProt A6NMZ5); remark: listed apart in the source
T9 sequence (whole entry): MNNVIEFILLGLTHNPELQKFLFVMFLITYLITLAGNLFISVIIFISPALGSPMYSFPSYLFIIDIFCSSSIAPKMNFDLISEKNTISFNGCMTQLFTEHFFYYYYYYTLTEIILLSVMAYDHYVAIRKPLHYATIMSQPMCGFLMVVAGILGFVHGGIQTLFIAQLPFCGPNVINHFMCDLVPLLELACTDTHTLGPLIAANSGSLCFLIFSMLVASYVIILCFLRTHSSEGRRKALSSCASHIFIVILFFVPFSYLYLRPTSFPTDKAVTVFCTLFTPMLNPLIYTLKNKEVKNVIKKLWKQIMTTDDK
Outline: as §1

[20] = target: OR4A8 (Homo sapiens) (UniProt P0C604)
Outline: as §1

Chain of OR4C3 (as listed by the source): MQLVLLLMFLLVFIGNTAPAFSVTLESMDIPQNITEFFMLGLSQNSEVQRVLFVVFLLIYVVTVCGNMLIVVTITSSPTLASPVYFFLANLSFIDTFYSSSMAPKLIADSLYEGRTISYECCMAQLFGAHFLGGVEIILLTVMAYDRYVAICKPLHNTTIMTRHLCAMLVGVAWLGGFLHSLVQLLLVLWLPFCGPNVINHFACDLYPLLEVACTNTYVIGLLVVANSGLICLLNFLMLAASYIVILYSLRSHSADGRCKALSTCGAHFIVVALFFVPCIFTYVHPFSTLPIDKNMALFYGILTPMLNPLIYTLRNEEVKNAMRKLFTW
Chain of OR4A15 (Homo sapiens) (Q8NGL6 whole entry): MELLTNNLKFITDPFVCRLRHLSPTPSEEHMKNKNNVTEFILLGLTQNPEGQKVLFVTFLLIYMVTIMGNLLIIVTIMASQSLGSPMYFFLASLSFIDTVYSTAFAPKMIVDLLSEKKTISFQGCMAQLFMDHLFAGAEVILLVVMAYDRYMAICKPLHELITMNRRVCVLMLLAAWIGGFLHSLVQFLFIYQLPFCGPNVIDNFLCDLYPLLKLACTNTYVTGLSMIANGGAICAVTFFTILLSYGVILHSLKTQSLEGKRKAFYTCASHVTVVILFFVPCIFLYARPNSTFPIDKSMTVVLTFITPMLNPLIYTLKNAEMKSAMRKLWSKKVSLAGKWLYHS
Chain of OR4C15 (Homo sapiens) (Q8NGM1 whole entry): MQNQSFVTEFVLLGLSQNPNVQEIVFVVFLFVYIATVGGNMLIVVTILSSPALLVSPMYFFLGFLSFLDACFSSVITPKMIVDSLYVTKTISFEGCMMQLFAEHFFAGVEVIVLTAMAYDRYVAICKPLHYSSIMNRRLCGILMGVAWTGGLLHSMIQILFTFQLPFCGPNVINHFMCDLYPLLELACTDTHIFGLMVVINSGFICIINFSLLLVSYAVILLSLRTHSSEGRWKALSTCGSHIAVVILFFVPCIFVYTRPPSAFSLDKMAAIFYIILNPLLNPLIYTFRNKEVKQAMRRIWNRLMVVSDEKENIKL
Chain of OR4C13 (Homo sapiens) (Q8NGP0 whole entry): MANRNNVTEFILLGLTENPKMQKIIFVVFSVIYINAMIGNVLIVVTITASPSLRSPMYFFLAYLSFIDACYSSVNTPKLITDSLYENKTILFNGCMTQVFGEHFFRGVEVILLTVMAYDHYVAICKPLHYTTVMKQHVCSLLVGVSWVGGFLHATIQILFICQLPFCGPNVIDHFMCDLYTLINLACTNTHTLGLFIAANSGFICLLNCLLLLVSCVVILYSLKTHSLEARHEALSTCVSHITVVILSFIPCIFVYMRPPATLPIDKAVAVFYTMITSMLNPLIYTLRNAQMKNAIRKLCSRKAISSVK
Chain of OR4C3 (Homo sapiens) (Q8NH37 whole entry): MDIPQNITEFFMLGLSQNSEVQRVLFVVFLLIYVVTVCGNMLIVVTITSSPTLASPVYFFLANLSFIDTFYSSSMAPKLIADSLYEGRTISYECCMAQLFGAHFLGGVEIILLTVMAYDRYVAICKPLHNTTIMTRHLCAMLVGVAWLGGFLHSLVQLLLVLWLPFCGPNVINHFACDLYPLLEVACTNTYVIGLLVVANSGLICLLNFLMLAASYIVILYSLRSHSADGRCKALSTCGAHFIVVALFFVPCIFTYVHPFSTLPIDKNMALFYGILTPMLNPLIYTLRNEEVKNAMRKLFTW
Chain of OR4C6 (Homo sapiens) (Q8NH72 whole entry): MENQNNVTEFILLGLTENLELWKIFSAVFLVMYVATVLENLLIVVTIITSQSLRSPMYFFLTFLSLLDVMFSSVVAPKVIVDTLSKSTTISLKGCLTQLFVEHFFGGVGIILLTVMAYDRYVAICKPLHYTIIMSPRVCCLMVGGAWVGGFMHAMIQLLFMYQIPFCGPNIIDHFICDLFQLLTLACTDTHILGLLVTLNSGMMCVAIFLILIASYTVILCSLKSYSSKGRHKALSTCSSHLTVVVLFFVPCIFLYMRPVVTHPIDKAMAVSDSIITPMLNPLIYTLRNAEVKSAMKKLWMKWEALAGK
Chain of OR4C46 (Homo sapiens) (A6NHA9 whole entry): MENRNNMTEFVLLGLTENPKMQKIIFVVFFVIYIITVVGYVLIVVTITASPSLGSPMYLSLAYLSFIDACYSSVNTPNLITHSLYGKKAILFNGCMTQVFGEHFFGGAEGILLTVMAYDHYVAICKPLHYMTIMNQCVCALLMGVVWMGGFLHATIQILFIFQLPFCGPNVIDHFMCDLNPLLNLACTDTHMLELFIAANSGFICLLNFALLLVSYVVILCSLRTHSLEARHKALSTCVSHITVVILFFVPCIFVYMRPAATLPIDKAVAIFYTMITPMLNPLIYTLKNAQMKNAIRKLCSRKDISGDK
Chain of OR4C12 (Homo sapiens) (Q96R67 whole entry): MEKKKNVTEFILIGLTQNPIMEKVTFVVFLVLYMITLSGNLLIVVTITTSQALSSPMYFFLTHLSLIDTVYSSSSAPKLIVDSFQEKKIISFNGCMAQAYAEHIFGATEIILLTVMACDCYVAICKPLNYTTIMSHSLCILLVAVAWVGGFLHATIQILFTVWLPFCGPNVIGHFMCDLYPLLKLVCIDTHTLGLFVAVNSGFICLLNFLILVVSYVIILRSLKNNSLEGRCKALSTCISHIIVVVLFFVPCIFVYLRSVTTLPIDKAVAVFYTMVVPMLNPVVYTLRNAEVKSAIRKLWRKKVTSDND
Chain of OR4C5 (Homo sapiens) (Q8NGB2 whole entry): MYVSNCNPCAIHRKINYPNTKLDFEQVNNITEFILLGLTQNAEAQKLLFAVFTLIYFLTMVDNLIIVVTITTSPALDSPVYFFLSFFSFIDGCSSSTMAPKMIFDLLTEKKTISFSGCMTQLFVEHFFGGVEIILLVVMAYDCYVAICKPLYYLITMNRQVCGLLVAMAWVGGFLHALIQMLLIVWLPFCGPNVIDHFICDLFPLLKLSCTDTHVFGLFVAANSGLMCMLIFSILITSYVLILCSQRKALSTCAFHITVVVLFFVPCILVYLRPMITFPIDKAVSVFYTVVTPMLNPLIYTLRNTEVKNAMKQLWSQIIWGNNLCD
Chain of OR4A8 (Homo sapiens) (P0C604 whole entry): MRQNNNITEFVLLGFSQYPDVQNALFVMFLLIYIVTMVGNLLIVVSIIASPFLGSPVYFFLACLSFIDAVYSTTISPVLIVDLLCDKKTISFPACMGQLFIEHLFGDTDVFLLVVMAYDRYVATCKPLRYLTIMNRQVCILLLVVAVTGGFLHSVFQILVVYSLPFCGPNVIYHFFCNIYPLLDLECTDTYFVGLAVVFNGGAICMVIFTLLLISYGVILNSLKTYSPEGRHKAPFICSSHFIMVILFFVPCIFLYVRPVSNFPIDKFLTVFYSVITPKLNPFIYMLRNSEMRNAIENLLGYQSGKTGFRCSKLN

Row | Compound | odorant receptor agonist call [1] | odorant receptor agonist call [2] | odorant receptor agonist call [3] | odorant receptor agonist call [4] | odorant receptor agonist call [5] | odorant receptor agonist call [6] | odorant receptor agonist call [7] | odorant receptor agonist call [8] | odorant receptor agonist call [9] | odorant receptor agonist call [10] | odorant receptor agonist call [11] | odorant receptor agonist call [12] | odorant receptor agonist call [13] | odorant receptor agonist call [14] | odorant receptor agonist call [15] | odorant receptor agonist call [16] | odorant receptor agonist call [17] | odorant receptor agonist call [18] | odorant receptor agonist call [19] | odorant receptor agonist call [20]
1 | Cc1cnc(C)c(C)n1 | inactive | inactive | inactive | inactive | inactive | inactive | inactive | inactive | inactive | inactive | inactive | inactive | inactive | inactive | inactive | – | – | – | – | –
2 | CC1=NC(C)C(C)S1 (centres undefined) | inactive | inactive | inactive | inactive | inactive | inactive | inactive | inactive | inactive | inactive | inactive | inactive | inactive | inactive | inactive | – | – | – | – | –
3 | CC(CO)CS (centres undefined) | – | inactive | inactive | inactive | inactive | inactive | inactive | inactive | inactive | inactive | – | – | inactive | inactive | inactive | inactive | inactive | inactive | inactive | –
4 | CCCCCC(S)C(C)CO (centres undefined) | – | inactive | active | inactive | inactive | inactive | inactive | inactive | inactive | inactive | – | – | inactive | inactive | inactive | inactive | inactive | inactive | inactive | –
5 | CCC(S)C(C)CO (centres undefined) | – | inactive | inactive | inactive | inactive | inactive | inactive | inactive | inactive | inactive | – | – | inactive | inactive | inactive | inactive | inactive | inactive | inactive | –
6 | CC(=O)c1c(C)c([N+](=O)[O-])c(C(C)(C)C)c([N+](=O)[O-])c1C | – | inactive | inactive | inactive | inactive | inactive | inactive | inactive | inactive | inactive | – | – | inactive | inactive | inactive | – | inactive | inactive | inactive | inactive
7 | CC1=C(O)C(=O)OC1C (centres undefined) | inactive | inactive | inactive | inactive | inactive | inactive | inactive | inactive | inactive | inactive | inactive | inactive | inactive | inactive | inactive | – | – | – | – | –
8 | CC1=C(O)C(=O)C(C)O1 (centres undefined) | inactive | inactive | inactive | inactive | inactive | inactive | inactive | inactive | inactive | inactive | inactive | inactive | inactive | inactive | inactive | – | – | – | – | –
